Data published in ChEMBL document CHEMBL4610095, “chiro-Inositol Derivatives from Chisocheton paniculatus Showing Inhibition of Nitric Oxide Production” (J Nat Prod, 2020).

What was measured:
RAW264.7 = assay: Antiinflammatory activity in mouse RAW264.7 cells assessed as reduction in LPS-induced NO production incubated for 24 hrs by Griess reagent based assay; type: functional, cell-based; conditions: RAW264.7, 24 h
Outline: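 RAW 264.7 cells seeded at 2×10^5 cells/well and held 24 h at 37 °C, 5% CO2. Cells treated with or without compounds at various concentrations plus LPS (1 μg/mL) for 24 h. Nitrite in cell-free supernatant read by Griess reaction (sulfanilamide/phosphoric acid, N-1-naphthylethylenediamine) at 540 nm against a NaNO2 standard curve. L-NMMA served as positive control. IC50 reported.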

[1] = Cytotoxicity against mouse RAW264.7 cells assessed as cell viability at 100 ug/ml by MTT assay; type: cell-based; conditions: read-out: Activity
Outline: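 Compounds tested at 100 μg/mL on RAW 264.7 cells seeded at 2×10^5 cells/well. Cells were co-stimulated with LPS (1 μg/mL) for 24 h at 37 °C. Viability of the remaining cells after supernatant removal was measured by MTT colorimetric assay.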

C/C=C(\C)C(=O)O[C@@H]1[C@H](O)[C@@H](OC(=O)C(C)CC)[C@@H](O)[C@H](OC(=O)/C(=C/C)CO)[C@H]1OC(=O)/C(=C/C)CO (some centres not stated) gave an IC50 (RAW264.7) of 20.3 µM and a viability at 100 ug/ml [1] greater than 85%.
Compound C/C=C(\C)C(=O)O[C@@H]1[C@H](O)[C@@H](OC(=O)C(C)CC)[C@@H](OC(=O)/C(=C/C)CO)[C@H](O)[C@H]1OC(=O)/C(=C/C)CO (some centres not stated) has an IC50 (RAW264.7) of 7.1 µM and a viability at 100 ug/ml [1] greater than 85%.
With C/C=C(\CO)C(=O)O[C@H]1[C@H](OC(=O)C(C)CC)[C@H](O)[C@@H](OC(=O)C(C)CC)[C@@H](O)[C@@H]1OC(=O)/C(=C/C)CO (some centres not stated) the IC50 (RAW264.7) was 62.9 µM and the viability at 100 ug/ml [1] was greater than 85%.
For C/C=C(\CO)C(=O)O[C@@H]1[C@@H](O)[C@H](OC(=O)/C(=C/C)CO)[C@H](OC(=O)C(C)CC)[C@@H](O)[C@H]1OC(=O)C(C)CC (some centres not stated), the IC50 (RAW264.7) was 95.6 µM and the viability at 100 ug/ml [1] was greater than 85%.
C/C=C(\C)C(=O)O[C@@H]1[C@@H](O)[C@@H](OC(=O)C(C)CC)[C@H](OC(=O)/C(=C/C)CO)[C@@H](OC(=O)/C(=C/C)CO)[C@@H]1O (some centres not stated) showed an IC50 (RAW264.7) of 124 µM and a viability at 100 ug/ml [1] greater than 85%.
Compound C/C=C(\C)C(=O)O[C@@H]1[C@H](O)[C@@H](O)[C@@H](OC(=O)/C(C)=C/C)[C@H](OC(=O)/C(=C/C)CO)[C@H]1OC(=O)/C(=C/C)CO has an IC50 (RAW264.7) of 56.7 µM and a viability at 100 ug/ml [1] greater than 85%.
